Screens: PubChem, several laboratories
Autophagy HCS: autophagy modulators in MEF cells, primary screen, imaging, high-content, MEF GFP-LC3; MEF GFP-LC3 puncta imaging; test concentration mostly 10 µM; calls only at 10 µM (by protocol); hit rate 0.98% among 190,000;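 active = percentage of spot-positive cells more than 3 SD above its plate mean, without a fluorescence outlier flag or 80% toxicity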;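 also: spot-positive cell cutoff set from DMSO-treated cells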
MT stabilizer: microtubule stabilizers in HeLa cells, primary screen, imaging, high-content imaging; AID 2205, 2009; % tubulin-high responders, % at 10 µM; hit rate 0.83% among 200,000; HeLa tubulin immunostaining HCS, 24 h; share of cells brighter than vehicle mean+2SD;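 active = plate Z-score above 3 for both tubulin-high and condensed-nucleus cell shares, with cell loss under 80%, at 10 µM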;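 also: anti alpha tubulin signal scored within the nucleus-defined area of each cell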
Insulin prom up: insulin promoter activators in MIN6 cells, imaging, high-content screening, mouse beta cells | z-score at 5 µM | AID 1625, 2009 | MIN6 insulin promoter-GFP reporter; stronger effect = higher value | hit rate 0.3% among 190,000;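 active = z-score above 3 at 5 µM with at least 500 cells counted in the well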
Tb hexokinase: Trypanosoma brucei hexokinase 1 inhibitors, primary screen, biochemical, G6PDH-coupled NADH absorbance, MLSCN library; recombinant TbHK1, G6PDH-coupled NADH A340; inhibition, % at 10 µM; hit rate 0.11% among 220,000; AID 1430, 2008;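 active = inhibition of 50% or more in the single-dose primary screen; inactive = inhibition below 50%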
b-catenin transl: modulators of beta-catenin nuclear translocation, primary screen, imaging, HeLa cells, immunofluorescence, high-content; nuclear translocation activity, % at 5 µM; hit rate 0.3% among 190,000;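 active = nuclear translocation activity above 50% at 5 µM, with a well cell count of 50 or more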;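 also: per-cell ratio of nuclear to cytoplasmic median beta-catenin stain intensity; plate controls were DMSO negative control for no effect and GSK-3 inhibitor IX positive control for full effect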
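Assay system: human HeLa cells, native beta-catenin; doses: 5 µM primary, 0.02–20 µM confirmation; incubation: compound treatment 24 h, 37°C, 5% CO2; technique: fluorescence imaging of beta-catenin antibody stain plus DAPI; measure: % activation, nuclear-to-cytoplasmic median beta-catenin signal ratio per cell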
* hit, by the source's call; i = inactive; ? = inconclusive; nt = no result shown; + = active, no number. Most compounds without a hit are left out; they make up all but 1.9% or so of the library.

SMILES	Autophagy HCS	MT stabilizer	Insulin prom up	Tb hexokinase	b-catenin transl
N=c1c(-c2nc3ccccc3[nH]2)cc(C(=O)c2cccs2)nn1-c1ccccc1	+	3	nt	-11	-2
Cc1c(N=C2N=C(NC(=O)c3cccs3)c3ccccc32)c(=O)n(-c2ccccc2)n1C	+	7	nt	-13	-7
Cc1cccc(NC(=O)c2cccc(NS(=O)(=O)c3ccc(Cl)cc3)c2)c1	i	2	0.35	0	-4
CC1=Nc2ccccc2/C1=C/c1sc(=S)n(-c2cccc(C(=O)O)c2)c1O	i	5	3.2*	2	-6
COc1ccc(N2C(=O)CC(N(Cc3ccco3)C(=O)CCC(=O)O)C2=O)cc1 (configuration not stated)	i	nt	-0.14	-8	-1
O=C(CCn1c(=O)oc2ccccc21)N1CCN(c2ccccc2Cl)CC1	i	44*	0.09	3	0
COc1cccc(C2=NOC(C(=O)NCc3ccccc3)C2)c1 (configuration not stated)	i	19*	0.17	43	131*
CCn1ncc(C2=NOC(C(=O)NCc3ccccc3)C2)c1C (configuration not stated)	i	31*	0.42	-3	64*
NNC(=O)C(Cc1c[nH]c2ccccc12)NC(=O)c1ccccc1 (configuration not stated)	nt	nt	-0.86	-4	0
CCCc1nc2c(=O)n(C)c(=O)nc-2n(C)n1	i	20*	-1.9	7	3
Cc1c(C(=O)Nc2ccc(Cl)cc2)c2ccccn2c1CCc1ccncc1	i	1	-0.59	-16	3
N#CCSc1nnc(-c2sc3ccccc3c2Cl)o1	+	5	-0.06	-2	3
COc1ccc(-c2cc(C(=O)NCc3cccs3)no2)cc1	nt	nt	0.44	-38	1
CN1CCN(CC(O)(c2ccc(Cl)cc2)c2ccc(Cl)cc2)CC1	+	5	-1.9	13	-2
CN(C)c1ccc(C(=O)c2ccccc2)cc1	i	3	nt	-16	-12
CCOC(=O)C1CCN(C(=O)c2cccc(NS(=O)(=O)c3ccc(F)c(F)c3)c2)CC1	i	2	-0.09	-3	-2
CC(=O)N1/C(=C/c2ccc(N(C)C)cc2)C(=O)c2ccccc21	i	20*	-0.6	-10	2
COc1ccccc1C1CC(c2ccc(Br)cc2)=NN1C(=O)c1cccnc1 (configuration not stated)	i	15*	-1.5	-6	83*
COc1ccc(NC(=O)COC(=O)CCCOc2ccc(Cl)cc2Cl)cc1Cl	i	5	0.1	-2	2
CCOc1ccc(N2CCc3c(C)nc(SC)nc32)cc1	i	31*	-1.6	-3	125*
COc1cc(C2Nc3cccc4cccc(c34)N2)cc(OC)c1O	+	2	nt	-27	?
COc1ccccc1-c1cc(C(=O)Nc2ccccc2SC)no1	i	3	-1.1	2	3
CC1(C(=O)Nc2ccccc2)Cc2ccccc2C(=O)O1 (configuration not stated)	+	1	0.01	-10	0
CC1(C)Cc2nc3oc4c(=O)n(CC(=O)Nc5ccccc5)cnc4c3cc2CO1	i	3	-0.65	-1	-2
CN(C)CCOC(=O)CCCCCCCCC(=O)OCCN(C)C	nt	nt	-0.16	-7	-6
SMILES	Autophagy HCS	MT stabilizer	Insulin prom up	Tb hexokinase	b-catenin transl
Fc1ccccc1CSCc1nc2ccccc2[nH]1	+	3	-0.1	0	-1
COc1cc2c(cc1NC(=O)CN1CCN(S(=O)(=O)c3ccccc3F)CC1)oc1ccccc12	i	3	3.6*	-30	nt
CCCCCOC(=O)c1[nH]c2c(c1C)C(=O)CC(c1ccco1)C2 (configuration not stated)	i	10	?	12	59*
CSc1nn2cc(CCN3CCOCC3)c(-c3ccc(F)cc3)nc2c1C#N	+	3	0.12	-1	-3
Cc1ccc(C(=O)N/C(=C/c2cn(-c3ccccc3)nc2-c2ccccc2)C(=O)O)cc1	i	4	nt	1	-1
Cc1cc(C)c2cc3c(N)c(C(=O)N4CCOCC4)sc3nc2c1	i	4	0.1	-16	0
NC(=O)C1(c2ccccc2)CCOCC1	+	3	1.2	-1	-1
Cc1cccc(OCC(=O)Nc2ccc3c(c2)OCO3)c1C	i	3	-0.07	8	-2
Cc1cccc(/C=C/c2nc3ccccc3c(=O)[nH]2)c1	i	26*	-0.06	-20	2
Cc1ccc(-c2[nH]ncc2/C=N/n2c(COc3ccccc3)nc3ccccc3c2=O)cc1	+	4	-0.73	1	1
CCCNc1c(F)c(F)c2c(C)c3ccccc3nc2c1F	+	2	nt	-8	5
CCOC(=O)c1[nH]c(C)c(C(=O)OC(C)C(=O)Nc2ncc(Cl)cc2Cl)c1C (configuration not stated)	i	42*	-1.6	-1	0
CC(=O)COc1cc(C)cc2oc(=O)cc(-c3ccccc3)c12	i	3	-0.43	1	0
O=C(NCc1cccnc1)c1ccc(COc2ccccc2Br)o1	i	6	-0.52	1	-1
COc1ccccc1Nc1nc2nonc2nc1N1CCC(C)CC1	i	2	1.9	18	-1
Cn1nc(-c2ccccc2)c2nc3ccccc3nc21	+	3	1.8	-11	-4
COc1ccc(C2CC(=O)c3c(C)nc(N4CCN(Cc5ccccc5)CC4)nc3C2)cc1OC (configuration not stated)	i	3	nt	-12	0
c1ccc(Cc2cc[n+](Cc3ccccn3)cc2)cc1	nt	nt	-0.78	12	1
COc1ccc(NC(=O)c2nc(C)c(C3(C)CC(c4cccnc4)=NO3)s2)cc1 (configuration not stated)	nt	nt	-1.1	-18	76*
O=C(CSc1nc2[nH]ncc2c(=O)[nH]1)NCCc1ccccc1	i	2	nt	0	1
Cc1cccc(OCCN2CSC(=S)N(C)C2)c1	+	8	-0.09	3	1
COc1cccc(C(=O)N2CCCc3ccccc32)c1	i	3	0.08	5	1
O=C(CCl)Nc1cc(-c2ccccc2)nn1-c1ccccc1	+	6	nt	-3	-6
O=C(CSCc1ccc(F)cc1)NCc1ccc2c(c1)OCO2	i	5	-0.12	6	-2
COc1ccc(-c2nn(-c3ccccc3)cc2/C=N/n2cnnc2)cc1OC	i	2	-0.74	-17	nt
Clc1cc(Br)ccc1OCCOCCN1CCOCC1	i	4	-0.83	1	112*
